{"source": "ChEMBL document CHEMBL4316598", "about": "“Synthesis, antiproliferative and apoptosis induction potential activities of novel bis(indolyl)hydrazide-hydrazone derivatives” (Bioorg Med Chem, 2019)", "key": {"HeLa [1]": {"tested_on": "HeLa", "assay": "Cytotoxicity against human HeLa cells assessed as reduction in cell viability after 4 hrs by MTT assay", "type": "functional, cell-based", "method_in_brief": "(§1)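 MTT: 10,000–20,000 cells/well attached for 16 h, then washed twice with serum-free RPMI. Treated with 1–200 µM for 4 h, 3 parallel runs per concentration. MTT added for 2 h; medium partly removed and isopropanol added. A590 read. Viability = (A treated − A doxorubicin)/(A medium − A doxorubicin)×100. Mean of three experiments, triplicate wells each.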"}, "MDA-MB-231": {"tested_on": "MDA-MB-231", "assay": "Cytotoxicity against human MDA-MB-231 cells assessed as reduction in cell viability after 4 hrs by MTT assay", "type": "functional, cell-based", "settings": "MDA-MB-231, 4 h", "method_in_brief": "as §1"}, "MCF7 [2]": {"tested_on": "MCF7", "assay": "Cytotoxicity against human MCF7 cells assessed as reduction in cell viability after 4 hrs by MTT assay", "type": "functional, cell-based", "method_in_brief": "as §1"}, "A549": {"tested_on": "A549", "assay": "Cytotoxicity against human A549 cells assessed as reduction in cell viability after 4 hrs by MTT assay", "type": "functional, cell-based", "method_in_brief": "as §1"}, "HEK293": {"tested_on": "HEK293", "assay": "Cytotoxicity against HEK293 cells assessed as reduction in cell viability after 4 hrs by MTT assay", "type": "cell-based, Homo sapiens", "method_in_brief": "as §1"}, "HeLa [3]": {"tested_on": "HeLa", "assay": "Induction of caspase-dependent apoptosis in human HeLa cells assessed as activation of caspase-3 at 3 uM after 24 hrs by Western blot analysis", "type": "functional, cell-based", "method_in_brief": "(§2)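 Cleaved caspase-3 immunoblot. Cells were exposed at 1, 3 and 5 µM for 24 h at 37 °C, with paclitaxel 3 µM as positive control. Lysis was in ice-cold Triton X-100 buffer, and protein was measured by BCA. Lysates were separated by electrophoresis, transferred to nitrocellulose and blocked in milk. Primary antibody was applied overnight at 4 °C and secondary for 1 h at 28 °C. Detection was by enhanced chemiluminescence.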"}, "MCF7 [4]": {"tested_on": "MCF7", "assay": "Induction of caspase-dependent apoptosis in human MCF7 cells assessed as activation of caspase-3 at 3 uM after 24 hrs by Western blot analysis", "type": "functional, cell-based", "method_in_brief": "as §2"}, "[5]": {"assay": "Cytotoxicity against human SW680 cells assessed as reduction in cell viability after 4 hrs by MTT assay", "type": "functional, cell-based"}, "FaDu": {"tested_on": "FaDu", "assay": "Cytotoxicity against human FADU cells assessed as reduction in cell viability after 4 hrs by MTT assay", "type": "functional, cell-based"}, "SCC-25": {"tested_on": "SCC-25", "assay": "Cytotoxicity against human SCC25 cells assessed as reduction in cell viability after 4 hrs by MTT assay", "type": "functional, cell-based", "settings": "SCC-25, 4 h"}, "Detroit 562": {"tested_on": "Detroit 562", "assay": "Cytotoxicity against human Detroit 562 cells assessed as reduction in cell viability after 4 hrs by MTT assay", "type": "functional, cell-based", "settings": "Detroit 562, 4 h"}, "DU-145": {"tested_on": "DU-145", "assay": "Antiproliferative activity against human DU145 cells by MTS assay", "type": "functional, cell-based"}, "[6]": {"settings": "Homo sapiens, HeLa, 4 h, read-out: IC50"}, "[7]": {"settings": "Homo sapiens, A549, 4 h, read-out: IC50"}, "[8]": {"settings": "Homo sapiens, MCF7, 4 h, read-out: IC50"}}, "note": "The source made the active and inactive calls. The rule behind the calls is not given here."}
{"smiles": "COc1ccc2[nH]cc(/C=N\\NC(=O)c3cn(C)c4ccc(Br)cc34)c2c1", "values": [{"measurement": "IC50", "setting": "HeLa [1]; [6]", "value": 14.2, "unit": "µM"}, {"measurement": "IC50", "setting": "MDA-MB-231", "value": 22.7, "unit": "µM"}, {"measurement": "IC50", "setting": "MCF7 [2]; mcf7", "value": "Not Active"}, {"measurement": "IC50", "setting": "A549; [7]", "value": 12.8, "unit": "µM"}, {"measurement": "IC50", "setting": "HEK293; hek293", "value": "Non-Toxic"}]}
{"smiles": "CC(=O)O[C@H]1C(=O)[C@@]2(C)[C@H]([C@H](OC(=O)c3ccccc3)[C@]3(O)C[C@H](OC(=O)[C@H](O)[C@@H](NC(=O)c4ccccc4)c4ccccc4)C(C)=C1C3(C)C)[C@]1(OC(C)=O)CO[C@@H]1C[C@@H]2O", "values": [{"measurement": "Activity", "setting": "HeLa [3]", "value": "Active"}, {"measurement": "Activity", "setting": "MCF7 [4]", "value": "Active"}]}
{"smiles": "Cn1cc(C(=O)N/N=C\\c2c[nH]c3ccccc23)c2cc(Br)ccc21", "values": [{"measurement": "IC50", "setting": "HeLa [1]; hela", "value": "Not Active"}, {"measurement": "IC50", "setting": "MDA-MB-231", "value": 14.2, "unit": "µM"}, {"measurement": "IC50", "setting": "MCF7 [2]; mcf7", "value": "Not Active"}, {"measurement": "IC50", "setting": "A549; a549", "value": "Not Active"}, {"measurement": "IC50", "setting": "HEK293; hek293", "value": "Non-Toxic"}]}
{"smiles": "Cn1cc(/C=N\\NC(=O)c2cn(C)c3ccccc23)c2ccccc21", "values": [{"measurement": "IC50", "setting": "HeLa [1]; hela", "value": "Not Active"}, {"measurement": "IC50", "setting": "MDA-MB-231", "value": 18.9, "unit": "µM"}, {"measurement": "IC50", "setting": "MCF7 [2]; [8]", "value": 31.3, "unit": "µM"}, {"measurement": "IC50", "setting": "A549; [7]", "value": 19, "unit": "µM"}, {"measurement": "IC50", "setting": "HEK293; hek293", "value": "Non-Toxic"}]}
{"smiles": "COc1cccc2c1C(=O)c1c(O)c3c(c(O)c1C2=O)C[C@@](O)(C(=O)CO)C[C@@H]3O[C@H]1C[C@H](N)[C@H](O)[C@H](C)O1", "note": "[DOXORUBICIN]", "values": [{"measurement": "IC50", "setting": "HeLa [1]; [6]", "value": "0.36 to 1.09", "unit": "µM"}, {"measurement": "IC50", "setting": "MDA-MB-231", "value": 3.1, "unit": "µM"}, {"measurement": "IC50", "setting": "MCF7 [2]; [8]", "value": "0.23 to 0.98", "unit": "µM"}, {"measurement": "IC50", "setting": "A549; [7]", "value": "0.89 to 2.11", "unit": "µM"}, {"measurement": "IC50", "setting": "HEK293; Homo sapiens, HEK293, 4 h, read-out: IC50", "value": "> 200", "unit": "µM"}, {"measurement": "IC50", "setting": "[5]", "value": 1.2, "unit": "µM"}, {"measurement": "IC50", "setting": "FaDu", "value": 0.68, "unit": "µM"}, {"measurement": "IC50", "setting": "SCC-25", "value": 2.24, "unit": "µM"}, {"measurement": "IC50", "setting": "Detroit 562", "value": 1.26, "unit": "µM"}]}
{"smiles": "O=C(N/C=C/c1c[nH]c2ccccc12)C(=O)c1c[nH]c2ccccc12", "values": [{"measurement": "IC50", "setting": "DU-145", "value": 7.6, "unit": "µg/mL"}]}
